According to ChEMBL document CHEMBL1150355, “Design and evaluation of a novel series of 2,3-oxidosqualene cyclase inhibitors with low systemic exposure, relationship between pharmacokinetic properties and ocular toxicity” (Bioorg Med Chem, 2008):
Calls of active or inactive are those of the source. No cut-off for these calls is given here.

What was measured:
Rattus norvegicus [1] = experiment: Induction of neosynthetized 2,3 mono-epoxysqualene synthesis in OFA rat lens at 2 mg/kg, po after 3 hrs relative to BIBB 515; format: functional, Lens of camera-type eye
In short: (§1)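 Male OFA rats dosed orally at 2 mg/kg. Sterol synthesis was labelled by ip [14C]mevalonate (370 kBq) for the final hour, giving 3 h or 8 h total exposure. Lens and liver lipids were extracted with isopropanol, separated by TLC, and cholesterol and MES radioactivity quantified by phosphorimaging. Cholesterol inhibition is relative to vehicle-treated rats, and MES as % of BIBB 515-treated rats (100%).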

Rattus norvegicus [2] = experiment: Induction of neosynthetized 2,3 mono-epoxysqualene synthesis in OFA rat liver at 2 mg/kg, po after 3 hrs relative to BIBB 515; format: functional; in short: as §1
Rattus norvegicus [3] = experiment: Inhibition of 2,3-oxidosqualene-lanosterol cyclase in male Sprague-Dawley rat assessed as 2,3 mono-epoxysqualene appearance in liver at 30 mg/kg, po administered once daily for 21 days; format: functional, organism-based; parameters: dose 30 mg/kg
In short: (§2)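 Sprague–Dawley rats (3 per sex) were dosed orally once daily for 21 days. On day 21, 3 h after the last dose, rats were sacrificed and hepatic lipids extracted and separated by TLC. MES was visualised with 5% phosphomolybdic acid in isopropanol, and MES mass quantified by densitometry.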

Rattus norvegicus [4] = experiment: Ocular toxicity in Sprague-Dawley rat assessed as opacification of anterior lens at 30 mg/kg, po administered once daily for 21 days; format: organism-based, Lens of camera-type eye; parameters: dose 30 mg/kg, route oral; conditions: in vivo, 504 h
In short: (§3)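 Sprague–Dawley rats (male and female, n = 3) were dosed orally once daily for 21 days. Anterior lens opacification was scored from 0 to 6 (4 marked, 5 very marked, 6 severe), with histological examination of the eye.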

Rattus norvegicus [5] = experiment: Inhibition of neosynthetized cholesterol synthesis in OFA rat liver at 2 mg/kg, po after 3 hrs; format: functional; in short: as §1
Rattus norvegicus [6] = experiment: Induction of neosynthetized 2,3 mono-epoxysqualene synthesis in OFA rat lens at 2 mg/kg, po after 8 hrs relative to BIBB 515; format: functional, Lens of camera-type eye; in short: as §1
Rattus norvegicus [7] = experiment: Induction of neosynthetized 2,3 mono-epoxysqualene synthesis in OFA rat liver at 2 mg/kg, po after 8 hrs relative to BIBB 515; format: functional; in short: as §1
[8] = Biodistribution in OFA rat eyes at 1 mg/kg, iv after 6 hrs; format: ADME, organism-based; parameters: dose 1 mg/kg, route intravenous; conditions: eye, read-out: Drug uptake
In short: (§4)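 OFA rats (n = 10) dosed 1 mg/kg by iv bolus via penis vein in 10% DMA/90% PEG200. Plasma and tissue homogenates in borate buffer 0.1 M pH 11.5 were extracted with ethyl ether and analysed by LC. Plasma AUC was computed over 0–6 h.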

[9] = Biodistribution in OFA rat liver at 1 mg/kg, iv after 6 hrs; format: ADME, organism-based; parameters: dose 1 mg/kg, route intravenous; conditions: read-out: Drug uptake; in short: as §4
Rattus norvegicus [10] = experiment: Inhibition of 2,3-oxidosqualene-lanosterol cyclase in female Sprague-Dawley rat assessed as 2,3 mono-epoxysqualene appearance in liver at 2 mg/kg, po administered once daily for 21 days; format: functional, organism-based; parameters: dose 2 mg/kg; in short: as §2
Rattus norvegicus [11] = experiment: Inhibition of neosynthetized cholesterol synthesis in OFA rat liver at 2 mg/kg, po after 8 hrs; format: functional; in short: as §1
[12] = Biodistribution in OFA rat eyes at 1 mg/kg, iv after 2 hrs; format: ADME, organism-based; parameters: dose 1 mg/kg, route intravenous; conditions: eye, read-out: Drug uptake; in short: as §4
Rattus norvegicus [13] = experiment: Inhibition of 2,3-oxidosqualene-lanosterol cyclase in male Sprague-Dawley rat assessed as 2,3 mono-epoxysqualene appearance in liver at 10 mg/kg, po administered once daily for 21 days; format: functional, organism-based; parameters: dose 10 mg/kg; in short: as §2
Rattus norvegicus [14] = experiment: Inhibition of 2,3-oxidosqualene-lanosterol cyclase in female Sprague-Dawley rat assessed as 2,3 mono-epoxysqualene appearance in liver at 30 mg/kg, po administered once daily for 21 days; format: functional, organism-based; parameters: dose 30 mg/kg; in short: as §2
[15] = Metabolic stability in rat liver microsomes assessed as intrinsic clearance […]; format: ADME, Microsome
Rattus norvegicus [16] = experiment: Inhibition of neosynthetized cholesterol synthesis in OFA rat lens at 2 mg/kg, po after 8 hrs; format: functional; conditions: Lens of camera-type eye; in short: as §1
[17] = AUC (0 to 6 hrs) in OFA rat at 1 mg/kg, iv; format: ADME, organism-based; parameters: time < 6 hr, dose 1 mg/kg, route intravenous; conditions: plasma; in short: as §4
Rattus norvegicus [18] = experiment: Inhibition of 2,3-oxidosqualene-lanosterol cyclase in female Sprague-Dawley rat assessed as 2,3 mono-epoxysqualene appearance in liver at 10 mg/kg, po administered once daily for 21 days; format: functional, organism-based; parameters: dose 10 mg/kg; in short: as §2
[19] = Biodistribution in OFA rat liver at 1 mg/kg, iv after 2 hrs; format: ADME, organism-based; parameters: dose 1 mg/kg, route intravenous; conditions: read-out: Drug uptake; in short: as §4
Rattus norvegicus [20] = experiment: Inhibition of 2,3-oxidosqualene-lanosterol cyclase in male Sprague-Dawley rat assessed as 2,3 mono-epoxysqualene appearance in liver at 2 mg/kg, po administered once daily for 21 days; format: functional, organism-based; parameters: dose 2 mg/kg; in short: as §2
Rattus norvegicus [21] = experiment: Inhibition of neosynthetized cholesterol synthesis in OFA rat lens at 2 mg/kg, po after 3 hrs; format: functional; conditions: Lens of camera-type eye; in short: as §1
Lanosterol synthase = biological target: T1, Lanosterol synthase (Homo sapiens, UniProt P48449); experiment: Inhibition of 2,3-oxidosqualene-lanosterol cyclase
T1 sequence (P48449 whole entry): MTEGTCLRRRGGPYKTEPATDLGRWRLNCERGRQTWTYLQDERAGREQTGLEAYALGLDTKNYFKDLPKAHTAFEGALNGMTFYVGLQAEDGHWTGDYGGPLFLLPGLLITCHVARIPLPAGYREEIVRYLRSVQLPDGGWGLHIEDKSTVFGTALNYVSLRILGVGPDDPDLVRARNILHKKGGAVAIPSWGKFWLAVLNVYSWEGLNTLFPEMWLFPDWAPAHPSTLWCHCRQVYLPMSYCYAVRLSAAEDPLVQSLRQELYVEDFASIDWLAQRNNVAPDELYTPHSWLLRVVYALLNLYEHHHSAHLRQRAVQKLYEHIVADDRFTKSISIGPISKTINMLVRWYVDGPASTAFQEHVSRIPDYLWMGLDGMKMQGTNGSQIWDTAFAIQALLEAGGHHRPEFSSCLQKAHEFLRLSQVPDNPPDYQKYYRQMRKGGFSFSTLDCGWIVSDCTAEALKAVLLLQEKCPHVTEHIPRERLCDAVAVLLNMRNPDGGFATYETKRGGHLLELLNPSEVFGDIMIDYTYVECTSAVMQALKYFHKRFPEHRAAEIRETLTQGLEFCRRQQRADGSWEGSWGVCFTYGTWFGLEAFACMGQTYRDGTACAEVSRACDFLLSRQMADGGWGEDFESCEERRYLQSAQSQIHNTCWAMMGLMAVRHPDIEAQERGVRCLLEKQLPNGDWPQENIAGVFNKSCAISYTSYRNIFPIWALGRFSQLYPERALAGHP
In short: (§5)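 HepG2 cells were incubated 24 h with compound in BME with 10% fetal calf serum, then labelled with [14C]mevalonate (7.4 kBq). Lipids were extracted with heptane/isopropanol and separated by TLC. [14C]cholesterol, MES and DES were identified against standards and quantified by phosphorimaging, scoring cholesterol synthesis inhibition together with MES/DES formation.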

[22] = biological target: T2, Lanosterol synthase (Homo sapiens) (UniProt P48449); experiment: Inhibition of 2,3-oxidosqualene-lanosterol cyclase at 200 nM; in short: as §5
T2 sequence (whole entry): T1 sequence (P48449 whole entry)

Rattus norvegicus [23] = experiment: Ocular toxicity in Sprague-Dawley rat assessed as opacification of anterior lens at 2 mg/kg, po administered once daily for 21 days; format: organism-based, Lens of camera-type eye; parameters: dose 2 mg/kg, route oral; conditions: in vivo, 504 h; in short: as §3

SMILES | Activity (Rattus norvegicus [1]) [%] | Activity (Rattus norvegicus [2]) [%] | inhibition in vivo at 2 mg/kg (Rattus norvegicus [5]) [%] | Activity (Rattus norvegicus [6]) [%] | Activity (Rattus norvegicus [7]) [%] | concentration at 6 h [8] [ng/g] | concentration at 6 h [9] [ng/g] | inhibition in vivo at 2 mg/kg (Rattus norvegicus [11]) [%] | concentration at 2 h [12] [ng/g] | CLint scaled [15] [mL/min/g] | inhibition in vivo at 2 mg/kg (Rattus norvegicus [16]) [%] | AUC(0-t) at 6 h [17] [ng·h/mL] | concentration at 2 h [19] [ng/g] | inhibition in vivo at 2 mg/kg (Rattus norvegicus [21]) [%] | IC50 (Lanosterol synthase) [µM] | Activity [22] | other results
CN1CCN(c2ccc(CN3CCN(S(=O)(=O)c4ccc(Cl)cc4)CC3)cc2)CC1 | 162 | 111 | 75 | 29 | 232 | 123 | 3270 | 62 | 278 | 5.4 | 67 | 97 | 6600 | 67 | 0.006 | – | Activity (Rattus norvegicus [3]): Toxic; Activity (Rattus norvegicus [4]): Toxic; Activity (Rattus norvegicus [10]): Toxic; Activity (Rattus norvegicus [13]): Toxic; Activity (Rattus norvegicus [14]): Toxic; Activity (Rattus norvegicus [18]): Toxic; Activity (Rattus norvegicus [20]): Toxic
CN(C)Cc1ccc(-c2ccc(CCNS(=O)(=O)c3ccc(C#N)cc3)cc2)cc1 | – | 6 | 47 | – | – | – | – | – | – | 9.9 | – | – | – | – | 0.028 | – | –
O=C(c1ccc(Cl)cc1)N1CCN(Cc2ccc(-n3cccn3)cc2)CC1 | – | – | – | – | – | – | – | – | – | – | – | – | – | – | – | inactive | –
CN(C)Cc1ccc(CN2CCN(C(=O)c3ccc(OC(F)(F)F)cc3)CC2)cc1 | 175 | 100 | 83 | 51 | 241 | 194 | 1320 | 69 | 260 | 3.6 | 66 | 362 | 2420 | 64 | 0.02 | – | –
CN(C)Cc1ccc(CN2CCN(S(=O)(=O)c3ccc(Cl)cc3)CC2)cc1 | – | 55 | 74 | – | – | – | – | – | – | 2.5 | – | – | – | – | 0.032 | – | –
O=C(c1ccc(Cl)cc1)N1CCN(Cc2ccc(-c3ccn[nH]3)cc2)CC1 | – | – | – | – | – | – | – | – | – | – | – | – | – | – | – | inactive | –
O=C(c1ccc(Cl)cc1)N1CCN(Cc2ccc(-c3ccncc3)cc2)CC1 | – | 55 | 64 | – | – | – | – | – | – | 6 | – | – | – | – | 0.003 | – | –
O=C(c1ccc(Cl)cc1)N1CCN(Cc2ccc(-n3ccnc3)cc2)CC1 | 104 | 156 | 85 | 51 | 85 | < 10 | 660 | 20 | 65 | 0.2 | 0 | 534 | 2010 | 76 | 0.032 | – | Activity (Rattus norvegicus [3]): Toxic; Activity (Rattus norvegicus [4]): Toxic; Activity (Rattus norvegicus [10]): Toxic; Activity (Rattus norvegicus [13]): Toxic; Activity (Rattus norvegicus [14]): Toxic; Activity (Rattus norvegicus [18]): Toxic; Activity (Rattus norvegicus [23]): Non-toxic; Activity (Rattus norvegicus [20]): Non-toxic
O=C(N1CCN(Cc2ccc(-n3ccnc3)cc2)CC1)C(F)(F)F | – | – | – | – | – | – | – | – | – | – | – | – | – | – | – | inactive | –
O=S(=O)(NCCc1ccc(-c2ccc(CN3CCCC3)cc2)cc1)c1ccc(Cl)cc1 | – | – | – | – | – | – | – | – | – | – | – | – | – | – | 0.063 | – | –
